According to ChEMBL document CHEMBL3286304, “Cytotoxicity and DNA binding property of the dimers of triphenylethylene-coumarin hybrid with one amino side chain” (Bioorg Med Chem Lett, 2014):
pIC50: −log10 of the molar value. The source made the active and inactive calls. The rule behind the calls is not given here.

Columns and labels:
HeLa = test: Antiproliferative activity against human HeLa cells after 48 hrs by MTT assay; type: functional, cell-based
A549 = test: Antiproliferative activity against human A549 cells after 48 hrs by MTT assay; type: functional, cell-based; conditions: A549, 48 h
MCF7 = test: Antiproliferative activity against human MCF7 cells after 48 hrs by MTT assay; type: functional, cell-based; conditions: MCF7, 48 h
K562 = test: Antiproliferative activity against human K562 cells after 48 hrs by MTT assay; type: functional, cell-based; conditions: K562, 48 h
Calf thymus DNA [1] = test: Binding affinity to calf thymus DNA assessed as hyperchromicity at 50 uM at 25 degC at pH 7.4 after 10 mins by UV-vis spectrophotometry; type: nucleic-acid assay; conditions: Bos taurus
How it was run: (§1)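 Ct-DNA titrated (0–180 µM for some dimers, 0–160 µM for others) into dimer at 5.0 × 10^-5 M in 10 mM phosphate buffer pH 7.4, 50 mM NaCl, 2% DMSO, 25 °C; UV–vis absorption followed at λmax; binding constant K by double inverse method.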

Calf thymus DNA [2] = test: Binding affinity to calf thymus DNA assessed as DNA intercalation at 20 uM at pH 7.4 after 10 mins by circular dichroism analysis; type: nucleic-acid assay; conditions: Bos taurus
How it was run: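 CD spectra of Ct-DNA (5.0 × 10^-5 M) alone and with dimer at 2.0 × 10^-5 M in 10 mM phosphate buffer pH 7.4, 50 mM NaCl, 2% DMSO, 25 °C.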

Calf thymus DNA [3] = test: Binding affinity to calf thymus DNA at 25 degC at pH 7.4 after 10 mins by UV-vis spectrophotometry; type: nucleic-acid assay; conditions: Bos taurus; how it was run: as §1
Calf thymus DNA [4] = test: Binding affinity to calf thymus DNA assessed as change in melting temperature at 5 uM after 10 mins by thermal denaturation assay; type: nucleic-acid assay; conditions: Bos taurus
How it was run: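 Melting curves of Ct-DNA (5.0 × 10^-5 M) with or without dimer at 5.0 × 10^-6 M in 1 mM phosphate buffer pH 7.4, 5 mM NaCl, 2% DMSO; heated over roughly 55–85 °C; ΔTm taken relative to DNA alone.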

Calf thymus DNA [5] = test: Binding affinity to calf thymus DNA at 25 degC at pH 7.4 after 10 mins by Stern-Volmer plot analysis; type: nucleic-acid assay; conditions: Bos taurus
How it was run: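 Dimer (5.0 × 10^-5 M) titrated with Ct-DNA 0–180 µM in 10 mM phosphate pH 7.4, 50 mM NaCl, 2% DMSO, 25 °C; fluorescence emission near 465 nm, excitation 330–345 nm by compound, slits 5.0 nm; F/F0 versus DNA concentration, Stern–Volmer fitting gives binding constant.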

Calf thymus DNA [6] = test: Binding affinity to calf thymus DNA assessed as hypsochromic shift at 50 uM at 25 degC at pH 7.4 after 10 mins by UV-vis spectrophotometry; type: nucleic-acid assay; conditions: Bos taurus; how it was run: as §1
[7] = Cytotoxicity against mouse skull osteoblasts at 40 uM after 48 hrs by MTT assay; type: cell-based; conditions: osteoblast
[8] = Cytotoxicity against mouse skull osteoblasts at 1 uM after 48 hrs by MTT assay; type: cell-based; conditions: osteoblast
[9] = Cytotoxicity against mouse skull osteoblasts at 20 uM after 48 hrs by MTT assay; type: cell-based; conditions: osteoblast
[10] = Cytotoxicity against mouse skull osteoblasts at 100 uM after 48 hrs by MTT assay; type: cell-based; conditions: osteoblast
[11] = Cytotoxicity against mouse skull osteoblasts at 10 uM after 48 hrs by MTT assay; type: cell-based; conditions: osteoblast

Compound | pIC50 (HeLa) | pIC50 (A549) | pIC50 (MCF7) | pIC50 (K562) | Activity (Calf thymus DNA [1]) | Activity (Calf thymus DNA [2]) | Kb (Calf thymus DNA [3]) | ΔTm (Calf thymus DNA [4]) | Kb (Calf thymus DNA [5]) | Activity (Calf thymus DNA [6]) | Activity [7] | Activity [8] | Activity [9] | Activity [10] | Activity [11]
Nc1ccc(-c2c(-c3ccc(OCCN4CCCC4)cc3)c3ccccc3oc2=O)cc1 | < 4.30 | < 4.30 | 4.34 | < 4.30 | – | – | – | – | – | – | – | – | – | – | –
Nc1ccc(-c2c(-c3ccc(OCCN4CCCCC4)cc3)c3ccccc3oc2=O)cc1 | < 4.30 | < 4.30 | 4.36 | < 4.30 | – | – | – | – | – | – | – | – | – | – | –
O=C(Nc1ccc(-c2c(-c3ccc(OCCN4CCCC4)cc3)c3ccccc3oc2=O)cc1)c1cccc(C(=O)Nc2ccc(-c3c(-c4ccc(OCCN5CCCC5)cc4)c4ccccc4oc3=O)cc2)c1 | 4.51 | 4.82 | 4.53 | 4.82 | – | – | – | – | – | – | – | – | – | – | –
O=C(Nc1ccc(-c2c(-c3ccc(OCCN4CCCCC4)cc3)c3ccccc3oc2=O)cc1)c1cccc(C(=O)Nc2ccc(-c3c(-c4ccc(OCCN5CCCCC5)cc4)c4ccccc4oc3=O)cc2)c1 | < 4.30 | < 4.30 | < 4.30 | < 4.30 | 32% | Active | 4.8 ×10⁴ /M | 2 °C | 1.3 ×10⁴ /M | 0.5 nm | – | – | – | – | –
O=C(CC(=O)Nc1ccc(-c2c(-c3ccc(OCCN4CCCC4)cc3)c3ccccc3oc2=O)cc1)Nc1ccc(-c2c(-c3ccc(OCCN4CCCC4)cc3)c3ccccc3oc2=O)cc1 | 5.19 | 5.11 | 5.45 | 5.49 | – | – | – | – | – | – | 14.5% | -10.4% | 0.8% | 27.4% | -1.3%

The next lines start with results.

pIC50 (HeLa) | pIC50 (A549) | pIC50 (MCF7) | pIC50 (K562) | Activity (Calf thymus DNA [1]) | Activity (Calf thymus DNA [2]) | Kb (Calf thymus DNA [3]) | ΔTm (Calf thymus DNA [4]) | Kb (Calf thymus DNA [5]) | Activity (Calf thymus DNA [6]) | Compound | Activity [7] | Activity [8] | Activity [9] | Activity [10] | Activity [11]
4.37 | 4.77 | 4.44 | 4.72 | – | – | – | – | – | – | O=C(CCCCCCCCC(=O)Nc1ccc(-c2c(-c3ccc(OCCN4CCCC4)cc3)c3ccccc3oc2=O)cc1)Nc1ccc(-c2c(-c3ccc(OCCN4CCCC4)cc3)c3ccccc3oc2=O)cc1 | – | – | – | – | –
4.44 | 4.65 | 4.43 | 4.55 | – | – | – | – | – | – | O=C(CCCCC(=O)Nc1ccc(-c2c(-c3ccc(OCCN4CCCC4)cc3)c3ccccc3oc2=O)cc1)Nc1ccc(-c2c(-c3ccc(OCCN4CCCC4)cc3)c3ccccc3oc2=O)cc1 | – | – | – | – | –
< 4.30 | < 4.30 | < 4.30 | < 4.30 | 35% | Active | 5.3 ×10⁴ /M | 2.5 °C | 2.1 ×10⁴ /M | 1.5 nm | O=C(CCCCCCCCC(=O)Nc1ccc(-c2c(-c3ccc(OCCN4CCCCC4)cc3)c3ccccc3oc2=O)cc1)Nc1ccc(-c2c(-c3ccc(OCCN4CCCCC4)cc3)c3ccccc3oc2=O)cc1 | – | – | – | – | –
4.46 | 4.57 | 4.45 | 4.62 | 40% | Active | 1.5 ×10⁵ /M | 5.1 °C | 3.8 ×10⁵ /M | 1.5 nm | O=C(CCCCC(=O)Nc1ccc(-c2c(-c3ccc(OCCN4CCCCC4)cc3)c3ccccc3oc2=O)cc1)Nc1ccc(-c2c(-c3ccc(OCCN4CCCCC4)cc3)c3ccccc3oc2=O)cc1 | – | – | – | – | –
5.11 | 5.07 | 5.07 | 6.01 | 47% | Active | 4.5 ×10⁵ /M | 6 °C | 6.9 ×10⁵ /M | 2 nm | O=C(CC(=O)Nc1ccc(-c2c(-c3ccc(OCCN4CCCCC4)cc3)c3ccccc3oc2=O)cc1)Nc1ccc(-c2c(-c3ccc(OCCN4CCCCC4)cc3)c3ccccc3oc2=O)cc1 | 20.1% | -8.4% | 0.6% | 36.2% | 0.3%
